Data: ChEMBL document CHEMBL5252537, “Usnic Acid Benzylidene Analogues as Potent Mechanistic Target of Rapamycin Inhibitors for the Control of Breast Malignancies” (J Nat Prod, 2017)
Activity calls are given as the source filed them. The rule behind the calls is not given here.

Tests used:
MDA-MB-231 [1] = test: Induction of autophagy in human MDA-MB-231 cells assessed as increase in beclin-1 level by Western blotting analysis; format: functional, cell-based; settings: dose 15-25 µM
Method in brief: (§1)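 Cells seeded at 5 × 10^5 per 100 mm dish and allowed to attach overnight. Treated with compound or DMSO for 72 h (HGF 100 ng/mL added for MDA-MB-231). Lysed in RIPA buffer with protease inhibitors. 30 μg protein run on SDS-PAGE, transferred to PVDF, blocked in 5% BSA/TBST. Primary antibodies overnight at 4 °C, HRP secondary antibodies, chemiluminescent detection.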

[2] = biological target: Serine/threonine-protein kinase mTOR (Homo sapiens) (UniProt P42345); test: Inhibition of mTOR in human MDA-MB-231 cells assessed as reduction in phosphorylated 4E-BP1 level at 15 to 25 uM by Western blot analysis; format: cell-based; settings: dose 15-25 µM; method in brief: as §1
[3] = biological target: Serine/threonine-protein kinase mTOR (Homo sapiens) (UniProt P42345); test: Inhibition of mTOR in human MDA-MB-231 cells assessed as reduction in p-S6K level at 15 to 25 uM by Western blot analysis; format: cell-based; settings: dose 15-25 µM; method in brief: as §1
MCF7 [4] = test: Antiproliferative activity against human MCF7 cells incubated for 72 hrs by MTT assay; format: functional, cell-based; settings: MCF7, 72 h
Method in brief: (§2)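 Cells seeded at 5 × 10^3/well and allowed to attach overnight, then washed with PBS. Compound diluted from 10 mM DMSO stock into medium (100 ng/mL HGF added for c-Met-expressing cells), in triplicate, 72 h at 37 °C. MTT added for 4 h, formazan dissolved in DMSO, absorbance read at 570 nm. Cell numbers taken from a standard curve; IC50 calculated.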

T47D = test: Antiproliferative activity against human T47D cells incubated for 72 hrs by MTT assay; format: functional, cell-based; method in brief: as §2
MDA-MB-231 [5] = test: Antiproliferative activity against human MDA-MB-231 cells incubated for 72 hrs by MTT assay; format: functional, cell-based; settings: MDA-MB-231, 72 h; method in brief: as §2
mTORC2 (Homo sapiens) [6] = biological target: T1, mTORC2 (Homo sapiens) (UniProt P42345+Q6R327+Q9BVC4+Q9BPZ7); test: Inhibition of mTORC2 in human MDA-MB-231 cells assessed as reduction in Akt phosphorylation at Ser473 residue at 15 to 25 uM by Western blot analysis; format: cell-based; settings: dose 15-25 µM; method in brief: as §1
SK-BR-3 = test: Antiproliferative activity against human SK-BR-3 cells incubated for 72 hrs by MTT assay; format: functional, cell-based; settings: SK-BR-3, 72 h; method in brief: as §2
mTORC2 (Homo sapiens) [7] = biological target: T1, mTORC2 (Homo sapiens); test: Inhibition of mTORC2 in human MCF7 cells assessed as reduction in Akt phosphorylation at Ser473 residue at 15 to 25 uM by Western blot analysis; format: cell-based; settings: dose 15-25 µM; method in brief: as §1
[8] = biological target: Serine/threonine-protein kinase mTOR (Homo sapiens) (UniProt P42345); test: Inhibition of mTOR in human […] cells assessed as reduction in phosphorylated 4E-BP1 level at 15 to 25 uM by Western blot analysis; format: cell-based; settings: MCF7, dose 15-25 µM; method in brief: as §1
MDA-MB-468 = test: Antiproliferative activity against human MDA-MB-468 cells incubated for 72 hrs by MTT assay; format: functional, cell-based; settings: MDA-MB-468, 72 h; method in brief: as §2
MCF7 [9] = test: Induction of autophagy in human MCF7 cells assessed as increase in LC3 level by Western blotting analysis; format: functional, cell-based; settings: dose 15-25 µM; method in brief: as §1
MDA-MB-231 [10] = test: Antimigratory activity in human MDA-MB-231 cells assessed as inhibition of cell migration after 23 hrs by scratch wound healing assay; format: functional, cell-based
Method in brief: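 Cells seeded at 1 × 10^5/well and grown to a confluent monolayer, then scratched with a 200 μL pipet tip. Held 5 h in serum-free medium, then given medium with HGF (100 ng/mL) plus compound or DMSO. Norstictic acid (15 μM) was the positive control. Wound width photographed at 0 h and followed up to 24 h; cells MeOH-fixed. Percent migration from wound thickness versus DMSO wells; IC50 calculated.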

MCF7 [11] = test: Induction of autophagy in human MCF7 cells assessed as increase in beclin-1 level by Western blotting analysis; format: functional, cell-based; settings: dose 15-25 µM; method in brief: as §1
BT-474 = test: Antiproliferative activity against human BT-474 cells incubated for 72 hrs by MTT assay; format: functional, cell-based; settings: BT-474, 72 h; method in brief: as §2
MDA-MB-231 [12] = test: Anti-invasive activity in human MDA-MB-231 cells after 24 hrs […]; format: functional, cell-based; settings: MDA-MB-231, 24 h
MDA-MB-231 [13] = test: Induction of autophagy in human MDA-MB-231 cells assessed as increase in LC3 level by Western blotting analysis; format: functional, cell-based; settings: dose 15-25 µM; method in brief: as §1
[14] = biological target: Serine/threonine-protein kinase mTOR (Homo sapiens) (UniProt P42345); test: Inhibition of mTOR in human […] cells assessed as reduction in p-S6K level at 15 to 25 uM by Western blot analysis; format: cell-based; settings: MCF7, dose 15-25 µM; method in brief: as §1

inhibition [2]: Active
inhibition [3]: Active
IC50 (MCF7 [4]): 11.2 µM
IC50 (T47D): 15.9 µM
IC50 (MDA-MB-231 [5]): 13.1 µM
inhibition (mTORC2 (Homo sapiens) [6]): Active
IC50 (SK-BR-3): 14.4 µM
inhibition (mTORC2 (Homo sapiens) [7]): Active
inhibition [8]: Active
IC50 (MDA-MB-468): 13.7 µM
IC50 (MDA-MB-231 [10]; MDA-MB-231, 23 h): 13.7 µM
IC50 (BT-474): 15.1 µM
IC50 (MDA-MB-231 [12]): 14.2 µM
inhibition [14]: Active
SMILES: CC(=O)C1=C(O)C=C2Oc3c(C(C)=O)c(O)c(C)c(O)c3[C@]2(C)C1=O [(-)-USNIC ACID]
Activity (MDA-MB-231 [1]): Dose-Dependent Effect
Activity (MCF7 [9]): Dose-Dependent Effect
Activity (MDA-MB-231 [10]): Dose-Dependent Effect
Activity (MCF7 [11]): Dose-Dependent Effect
Activity (MDA-MB-231 [13]): Dose-Dependent Effect
